# Assay results of several laboratories.
# Lines come from different studies, so protocols differ.
# PIK3CA: Phosphatidylinositol 4,5-bisphosphate 3-kinase catalytic subunit alpha isoform (PIK3CA, Homo sapiens, UniProt P42336)
# FOLH1: Glutamate carboxypeptidase 2 (FOLH1, Homo sapiens, UniProt Q04609)
Compound,target,observed,mode,technique,endpoint,result
O=C1Nc2ccccc2/C1=N/c1ccccc1Br,"Phosphatidylinositol 4,5-bisphosphate 3-kinase catalytic subunit beta isoform (PIK3CB, Homo sapiens, UniProt P42338)",enzyme activity,inhibitor,ADP detection,IC50,0.524 µM
CN(C)C(=O)c1cc2cnc(Nc3cccc(-c4cccc5c(=O)cc(N6CCOCC6)oc45)c3)nc2n1C1CCCC1,PIK3CA,enzyme activity,inhibitor,radiometric,IC50,8.17 µM
CCC(C(=O)N1C(=O)C(=Nc2ccc(Cl)cc2Br)c2ccccc21)c1ccccc1 (stereo not shown),PIK3CA,enzyme activity,inhibitor,ADP detection,IC50,0.409 µM
CC1(C)CN(CCCCC(=O)N[C@@H](CCC(=O)O)C(=O)N[C@@H](CCC(=O)O)C(=O)N[C@H](CCCCNC(=O)CCCCCCC(=O)NCCCC[C@H](NC(=O)N[C@@H](CCC(=O)O)C(=O)O)C(=O)O)C(=O)O)CC[N]2CC(C)(C)[S][Tc]2(=[O])[S]1 (stereo partly shown),FOLH1,binding,,radioligand,Kd,0.0061 µM
CN(C)C(=O)c1cc2cnc(Nc3ccc(-c4cccc5c(=O)cc(N6CCOCC6)oc45)cc3)nc2n1C1CCCC1,PIK3CA,enzyme activity,inhibitor,radiometric,IC50,0.472 µM
CC1(C)CN(CCCCC(=O)N[C@H](Cc2ccccc2)C(=O)N[C@H](Cc2ccccc2)C(=O)N[C@@H](CCCCNC(=O)CCCCCCC(=O)NCCCC[C@H](NC(=O)N[C@@H](CCC(=O)O)C(=O)O)C(=O)O)C(=O)O)CC[N]2CC(C)(C)[S][Tc]2(=[O])[S]1 (stereo partly shown),FOLH1,binding,,radioligand,Kd,0.0155 µM
CCCCC(=O)Nc1ccc(-c2ccc3ncn(CCC)c(=O)c3c2)cn1,"Phosphatidylinositol 5-phosphate 4-kinase type-2 beta (PIP4K2B, Homo sapiens, UniProt P78356)",binding,,competition with immobilised ligand,Kd,> 20 µM
O.O=C([O-])CN(CCN(CC(=O)[O-])Cc1cc(CCC(=O)O)ccc1O)Cc1cc(CCC(=O)NCCCCCC(=O)NCCCC[C@H](NC(=O)N[C@@H](CCC(=O)O)C(=O)O)C(=O)O)ccc1[O-].[Ga+3],FOLH1,binding,,radioligand,Kd,0.0116 µM
CC1=CC(=O)NS(=O)(=O)O1,"T1R2/T1R3 (Homo sapiens, UniProt Q7RTX0+Q8TE23)",calcium signal,agonist,,EC50,1340 µM
C=CCN1C(=O)C(=Nc2cccc(C)c2)c2ccccc21,PIK3CA,enzyme activity,inhibitor,ADP detection,IC50,0.205 µM
CN(C)C(=O)c1cc2cnc(Nc3cccc4c(=O)cc(N5CCOCC5)oc34)nc2n1C1CCCC1,PIK3CA,enzyme activity,inhibitor,radiometric,IC50,> 10 µM
O=C1C(=Nc2ccc(Cl)cc2Br)c2ccccc2N1Cc1ccc(Br)cc1,PIK3CA,enzyme activity,inhibitor,ADP detection,IC50,0.0434 µM
CC[C@H](C)[C@H](NC(=O)C[C@@H](NC(=O)CCC(=O)O)C(=O)O)C(=O)N[C@H]1CCc2cccc3c2N(C1=O)[C@H](C(=O)NCc1cn[nH]n1)C3,"Granzyme B (GZMB, Homo sapiens, UniProt P10144)",enzyme activity,inhibitor,fluorescence,Ki,0.0072 µM
